The source made the active and inactive calls. No cut-off for these calls is given here.
Columns and labels:
B16-F0 [1] = assay: Induction of melanogenesis-stimulating activity in mouse B16F0 cells assessed as increase in TRP-2 protein expression at 3.1 to 12.5 uM after 72 hrs by Western blotting analysis; assay type: functional, cell-based
How it was run: (§1)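 B16 cells were treated for 72 h at 0–12.5 µM and lysed in RIPA with protease inhibitors (0 °C, 30 min). Lanes held 10 µg protein on 10% SDS–PAGE, transferred to PVDF and blocked with 2% BSA/TBST at 4 °C overnight. Primaries ran 2 h: MITF 1:1000, tyrosinase, TRP-1 and p-p38 1:200, TRP-2 and p38 1:100. HRP secondary was 1:5000 for 2 h, with ECL densitometry. GAPDH blotted; three independent experiments.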

B16-F0 [2] = assay: Extracellular melanogenesis-stimulating activity in mouse B16F0 cells at 25 uM after 72 hrs by spectrophotometry relative to control; assay type: functional
How it was run: (§2)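 B16-F0 cells in DMEM with 10% FBS were seeded at 5.0 × 10⁴ cells/well and adhered for 24 h. They were treated for 72 h at 200–10 µM or 50–6.25 µM, depending on compound series. Absorbance of the collected culture medium at 510 nm gave extracellular melanin, expressed as % of DMSO-treated control. Experiments were done twice.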

[3] = Cytotoxicity against mouse B16F0 cells assessed as cell viability at 12.5 uM after 72 hrs by MTT assay; assay type: cell-based; conditions: read-out: Activity
How it was run: (§3)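 B16-F0 cells were seeded at 5.0 × 10⁴ cells/well and allowed to adhere for 24 h at 37 °C. They were exposed for 72 h to compound at 200–10 µM or 50–6.25 µM, depending on compound series. MTT (5 mg/mL stock in PBS) was added for 4 h at 37 °C in 5% CO₂, then dissolved in isopropanol/0.04 N HCl and read at 590 nm. Viability is % of DMSO control; experiments were done twice.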

B16-F0 [4] = assay: Intracellular melanogenesis-stimulating activity in mouse B16F0 cells at 12.5 uM after 72 hrs by spectrophotometry relative to control; assay type: functional
How it was run: (§4)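 Cells were seeded at 5.0 × 10⁴ cells/well, adhered for 24 h, then treated with compound for 72 h. After a PBS wash, cells were lysed in 1 M NaOH at 100 °C for 30 min to solubilize melanin. Lysate absorbance at 405 nm served as the intracellular melanin index, expressed as % of DMSO control. Experiments were done twice.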

B16-F0 [5] = assay: Induction of melanogenesis-stimulating activity in mouse B16F0 cells assessed as increase in MITF protein expression at 3.1 to 12.5 uM after 72 hrs by Western blotting analysis; assay type: functional, cell-based; how it was run: as §1
[6] = Cytotoxicity against mouse B16F0 cells assessed as cell viability at 50 uM after 72 hrs by MTT assay; assay type: cell-based; conditions: read-out: Activity; how it was run: as §3
B16-F0 [7] = assay: Intracellular melanogenesis-stimulating activity in mouse B16F0 cells at 25 uM after 72 hrs by spectrophotometry relative to control; assay type: functional; how it was run: as §4
B16-F0 [8] = assay: Extracellular melanogenesis-stimulating activity in mouse B16F0 cells at 12.5 uM after 72 hrs by spectrophotometry relative to control; assay type: functional; how it was run: as §2
B16-F0 [9] = assay: Induction of melanogenesis-stimulating activity in mouse B16F0 cells assessed as increase in TRP-1 protein expression at 3.1 to 12.5 uM after 72 hrs by Western blotting analysis; assay type: functional, cell-based; how it was run: as §1
B16-F0 [10] = assay: Extracellular melanogenesis-stimulating activity in mouse B16F0 cells at 50 uM after 72 hrs by spectrophotometry relative to control; assay type: functional; how it was run: as §2
[11] = Cytotoxicity against mouse B16F0 cells assessed as cell viability at 25 uM after 72 hrs by MTT assay; assay type: cell-based; conditions: read-out: Activity; how it was run: as §3
B16-F0 [12] = assay: Intracellular melanogenesis-stimulating activity in mouse B16F0 cells at 50 uM after 72 hrs by spectrophotometry relative to control; assay type: functional; how it was run: as §4
B16-F0 [13] = assay: Induction of melanogenesis-stimulating activity in mouse B16F0 cells assessed as increase in p-p38 MAPK level at 3.1 to 12.5 uM after 72 hrs by Western blotting analysis; assay type: functional, cell-based; how it was run: as §1
B16-F0 [14] = assay: Induction of melanogenesis-stimulating activity in mouse B16F0 cells assessed as increase in tyrosinase protein expression at 3.1 to 12.5 uM after 72 hrs by Western blotting analysis; assay type: functional, cell-based; how it was run: as §1
B16-F0 [15] = assay: Induction of melanogenesis-stimulating activity in mouse B16F0 cells assessed as increase in p-p38 MAPK level after 72 hrs by Western blotting analysis; assay type: functional, cell-based; how it was run: as §1
B16-F0 [16] = assay: Extracellular melanogenesis-stimulating activity in mouse B16F0 cells at 6.25 uM after 72 hrs by spectrophotometry relative to control; assay type: functional; how it was run: as §2
B16-F0 [17] = assay: Induction of melanogenesis-stimulating activity in mouse B16F0 cells assessed as increase in MITF protein expression after 72 hrs by Western blotting analysis; assay type: functional, cell-based; how it was run: as §1
B16-F0 [18] = assay: Induction of melanogenesis-stimulating activity in mouse B16F0 cells assessed as increase in p38-MAPK protein expression after 72 hrs by Western blotting analysis; assay type: functional, cell-based; how it was run: as §1
B16-F0 [19] = assay: Induction of melanogenesis-stimulating activity in mouse B16F0 cells assessed as increase in tyrosinase protein expression after 72 hrs by Western blotting analysis; assay type: functional, cell-based; how it was run: as §1
B16-F0 [20] = assay: Induction of melanogenesis-stimulating activity in mouse B16F0 cells assessed as increase in TRP-1 protein expression after 72 hrs by Western blotting analysis; assay type: functional, cell-based; how it was run: as §1
B16-F0 [21] = assay: Induction of melanogenesis-stimulating activity in mouse B16F0 cells assessed as increase in TRP-2 protein expression after 72 hrs by Western blotting analysis; assay type: functional, cell-based; how it was run: as §1
B16-F0 [22] = assay: Intracellular melanogenesis-stimulating activity in mouse B16F0 cells at 6.25 uM after 72 hrs by spectrophotometry relative to control; assay type: functional; how it was run: as §4
[23] = Cytotoxicity against mouse B16F0 cells assessed as cell viability at 6.25 uM after 72 hrs by MTT assay; assay type: cell-based; conditions: read-out: Activity; how it was run: as §3
B16-F0 [24] = assay: Intracellular melanogenesis-stimulating activity in mouse B16F0 cells at 500 uM after 72 hrs by spectrophotometry relative to control; assay type: functional
B16-F0 [25] = assay: Extracellular melanogenesis-stimulating activity in mouse B16F0 cells at 125 uM after 72 hrs by spectrophotometry relative to control; assay type: functional
How it was run: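 B16-F0 cells were seeded at 5.0 × 10⁴ cells/well, allowed to adhere for 24 h, then treated for 72 h. Culture medium was collected and its absorbance read at 510 nm as extracellular melanin. Results are % of DMSO-treated control; experiments repeated twice.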

B16-F0 [26] = assay: Intracellular melanogenesis-stimulating activity in mouse B16F0 cells at 125 uM after 72 hrs by spectrophotometry relative to control; assay type: functional
How it was run: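 After 72 h treatment of B16-F0 cells (5.0 × 10⁴ cells/well, 24 h adherence), cells were washed with PBS and lysed in 1 M NaOH at 100 °C for 30 min to solubilise melanin. Lysate absorbance was read at 405 nm as intracellular melanin, expressed as % of DMSO control; experiments repeated twice.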

[27] = Cytotoxicity against mouse B16F0 cells assessed as cell viability at 250 uM after 72 hrs by MTT assay; assay type: cell-based; conditions: read-out: Activity
[28] = Cytotoxicity against mouse B16F0 cells assessed as cell viability at 125 uM after 72 hrs by MTT assay; assay type: cell-based; conditions: read-out: Activity
How it was run: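 B16-F0 murine melanoma cells in DMEM with 10% FBS, penicillin and streptomycin, at 37 °C and 5% CO₂. Seeded at 5.0 × 10⁴ cells/well, adhered 24 h, then exposed 72 h. MTT (5 mg/mL stock in PBS) added for 4 h at 37 °C, formazan taken up in isopropanol with 0.04 N HCl, A590 read. Viability given as % of DMSO control; experiments repeated twice.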

B16-F0 [29] = assay: Extracellular melanogenesis-stimulating activity in mouse B16F0 cells at 500 uM after 72 hrs by spectrophotometry relative to control; assay type: functional
B16-F0 [30] = assay: Intracellular melanogenesis-stimulating activity in mouse B16F0 cells at 250 uM after 72 hrs by spectrophotometry relative to control; assay type: functional
[31] = Cytotoxicity against mouse B16F0 cells assessed as cell viability at 500 uM after 72 hrs by MTT assay; assay type: cell-based; conditions: read-out: Activity
B16-F0 [32] = assay: Extracellular melanogenesis-stimulating activity in mouse B16F0 cells at 250 uM after 72 hrs by spectrophotometry relative to control; assay type: functional

Question: Which results are given for `COc1c(-c2ccc(O)c(O)c2)oc2cc(O)cc(O)c2c1=O` [3-O-METHYLQUERCETIN]?
Answer: Activity (B16-F0 [1]): Active; Activity (B16-F0 [2]): 130.8%; viability at 72 h, 12.5 µM [3]: 98.2%; Activity (B16-F0 [4]): 137%; Activity (B16-F0 [5]): inactive; viability at 72 h, 50 µM [6]: 74.4%; Activity (B16-F0 [7]): 146.5%; Activity (B16-F0 [8]): 124.1%; Activity (B16-F0 [9]): Active; Activity (B16-F0 [10]): 224.9%; viability at 72 h, 25 µM [11]: 88.1%; Activity (B16-F0 [12]): 157.3%; Activity (B16-F0 [13]): inactive; Activity (B16-F0 [14]): Active

Question: Which results are given for `COc1cc(O)c2c(=O)c(OC)c(-c3ccc(OC)c(O)c3)oc2c1` [AYANIN]?
Answer: Activity (B16-F0 [15]): Dose-dependent effect; Activity (B16-F0 [16]): 225.5%; Activity (B16-F0 [2]): 298.7%; viability at 72 h, 12.5 µM [3]: 102%; Activity (B16-F0 [4]): 181.4%; Activity (B16-F0 [17]): Dose-dependent effect; Activity (B16-F0 [18]): inactive; Activity (B16-F0 [7]): 203.4%; Activity (B16-F0 [19]): Dose-dependent effect; Activity (B16-F0 [8]): 228%; Activity (B16-F0 [20]): Dose-dependent effect; viability at 72 h, 25 µM [11]: 90.2%; Activity (B16-F0 [21]): Dose-dependent effect; Activity (B16-F0 [22]): 127.7%; viability at 72 h, 6.25 µM [23]: 95.3%

Question: What does the source list for `Cn1c(=O)c2nc[nH]c2n(C)c1=O.O` [THEOPHYLLINE]?
Answer: Activity (B16-F0 [24]): 166.8%; Activity (B16-F0 [25]): 170.7%; Activity (B16-F0 [26]): 127.6%; viability at 72 h, 250 µM [27]: 94.4%; viability at 72 h, 125 µM [28]: 95.5%; Activity (B16-F0 [29]): 204%; Activity (B16-F0 [30]): 131.7%; viability at 72 h, 500 µM [31]: 91.4%; Activity (B16-F0 [32]): 183.2%

Reference: ChEMBL document CHEMBL3286099, “Synthesized quercetin derivatives stimulate melanogenesis in B16 melanoma cells by influencing the expression of melanin biosynthesis proteins MITF and p38 MAPK” (Bioorg Med Chem, 2014)
